We go through twelve molecules from publication PMC3178989 (Indian Journal of Pharmaceutical Sciences, 2010).

Molecules are shown by their SMILES. In brackets after ≈: the same amount, converted by molar mass.

The subject of series [1] is mock-infected MT-4 cells. Description: Cytotoxicity for mock-infected MT-4 cells. It counts as cell-based. To be noted: MTT, printed in both strain rows. Put shortly: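 Mock-infected MT-4 cells were grown in RPMI 1640 with 10% heat-inactivated FCS, 2 mM glutamine, 0.1% sodium bicarbonate and 20 µg/ml gentamicin. Cells (6×10^5 cells/ml) were exposed to test compound, and viability was measured by MTT to derive the 50% cytotoxic concentration. A reference drug was tested the same way.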

For series [2], the system named is Herpes simplex virus-2 (G). Description: microbe, parasite or virus in culture. It counts as cell-based. To be noted: Human alphaherpesvirus 2, read-out: EC50 Herpes simplex virus-2 (G).
For series [3], the system named is HIV-2(ROD). In words: Inhibition of HIV-2 induced cytopathic effect in MT-4 cells. To be noted: for EC50: MT4, 120 h, read-out: IC50a (50% effective concentration, 50% protection of MT-4 cells against the cytopathic effect of HIV). The series is classed as cell-based. Put shortly: (§1)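 MT-4 cells were kept in RPMI 1640 with 10% heat-inactivated FCS, 2 mM glutamine, 0.1% sodium bicarbonate and 20 µg/ml gentamicin. Virus stocks (HIV-1 IIIB/LAI, HIV-2 ROD) were grown and titred in MT-4 cells and stored at -70°. 100-300 CCID50 were added to cells at 6×10^5 cells/ml with test compound, then incubated 5 d at 37°. Protection from cytopathic effect was read as viable cells by MTT. A reference drug was run alike.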
Background: Damage to the host cells serves as the signal in cytopathic effect assays.

Series [4] has as its system Herpes simplex virus-1 (KOS). In words: microbe, parasite or virus in culture. The series is classed as cell-based. Conditions: for EC50: Human alphaherpesvirus 1, read-out: EC50 Herpes simplex virus-1 (KOS).
Series [5] has as its system HEL cultures. To be noted: microscopically detectable alteration of normal cell morphology.
Series [6] relates to Vaccinia virus. Description: microbe, parasite or virus in culture. The series is classed as cell-based. To be noted: for EC50: Orthopoxvirus vaccinia, read-out: EC50 Vaccinia virus.
The subject of series [7] is Herpes simplex virus-1 TK- KOS ACVr. In words: microbe, parasite or virus in culture. It counts as cell-based. To be noted: Human alphaherpesvirus 1, read-out: EC50 Herpes simplex virus-1 TK- KOS ACVr.
The subject of series [8] is HIV-1(IIIB). Description: Inhibition of HIV-1 induced cytopathic effect in MT-4 cells. It counts as cell-based, Human immunodeficiency virus-1. Conditions: strain IIIB, 5 d, MTT. The essentials:
as §1

For the molecule `O=C(O)c1ccccc1-n1c(-c2ccccc2)nc2ccccc2c1=O` [AA1, 2-(4-oxo-2-phenyl-4H-quinazolin-3-yl)-benzoic acid], in series [1], the “IC50b (50% cytotoxic concentration, reduces viability of mock-infected MT-4 cells by 50%)” value was above 125 µg/mL. Also, the EC50 in series [2] is 58 µg/mL (≈ 169 µM); in series [3], above 125 µg/mL; in series [4] it was 100 µg/mL (≈ 292 µM); in series [6] it was above 100 µg/mL. Also, in series [5], the Minimum cytotoxic concentration is above 100 µg/mL.
`O=C(O)c1cc(Br)ccc1-n1c(-c2ccccc2)nc2ccccc2c1=O` [AA2, 5-Bromo-2-(4-oxo-2-phenyl-4H-quinazolin-3-yl)-benzoic acid]: in series [1], the “IC50b (50% cytotoxic concentration, reduces viability of mock-infected MT-4 cells by 50%)” value is 88.20 µg/mL. Moreover, the EC50 was 58 µg/mL (≈ 138 µM) in series [2]; above 88.2 µg/mL in series [3]; 50 µg/mL (≈ 119 µM) in series [4]; 100 µg/mL (≈ 237 µM) in series [6]; 58 µg/mL (≈ 138 µM) in series [7]. The molecule further came in with a Minimum cytotoxic concentration in series [5] above 100 µg/mL.
Consider `O=C(O)c1cc(Br)cc(Br)c1-n1c(-c2ccccc2)nc2ccccc2c1=O` [AA3, 3,5-dibromo-2-(4-oxo-2-phenyl-4H-quinazolin-3-yl)-benzoic acid], for which, in series [1], the “IC50b (50% cytotoxic concentration, reduces viability of mock-infected MT-4 cells by 50%)” value was above 125 µg/mL. The EC50 was 100 µg/mL (≈ 200 µM) in series [2]; above 125 µg/mL in series [3]; 50 µg/mL (≈ 100 µM) in series [4]; 100 µg/mL (≈ 200 µM) in series [6]; 100 µg/mL (≈ 200 µM) in series [7]. For the same molecule, the Minimum cytotoxic concentration in series [5] was above 100 µg/mL.
In the case of `Cc1cn([C@H]2C[C@H](N=[N+]=[N-])[C@@H](CO)O2)c(=O)[nH]c1=O` [AZT, reference compound], the “IC50b (50% cytotoxic concentration, reduces viability of mock-infected MT-4 cells by 50%)” value in series [1] is 65.90 µg/mL. The “IC50a (50% effective concentration, 50% protection of MT-4 cells against the cytopathic effect of HIV)” value in series [3] (strain ROD, MT-4 cells, 5 d, MTT) was 0.00062 µg/mL; in series [8], 0.0012 µg/mL.
Turning to `O=c1[nH]c(=O)n([C@H]2C[C@H](O)[C@@H](CO)O2)cc1/C=C/Br` [Brivudin, reference compound], the EC50 in series [2] came out at 22 µg/mL (≈ 66 µM); in series [4], 0.04 µg/mL (≈ 0.12 µM); in series [6] it was 6 µg/mL (≈ 18 µM); in series [7], 10 µg/mL (≈ 30 µM).
For the molecule `Nc1ccn(C[C@@H](CO)OCP(=O)(O)O)c(=O)n1` [Cidofovir, reference compound], the EC50 in series [2] worked out at 0.8 µg/mL (≈ 2.87 µM); in series [4] it was 0.8 µg/mL (≈ 2.87 µM); in series [6], 10 µg/mL (≈ 35.8 µM); in series [7] it was 1 µg/mL (≈ 3.58 µM).
On to `O=C(O)c1ccccc1-n1c(-c2ccccc2)nc2c(Br)cc(Br)cc2c1=O` [DBR1, 2-(6,8-Dibromo-4-oxo-2-phenyl-4H-quinazolin-3-yl)-benzoic acid], for which the “IC50b (50% cytotoxic concentration, reduces viability of mock-infected MT-4 cells by 50%)” value in series [1] worked out at 83.15 µg/mL. For the same molecule, the EC50 is 50 µg/mL (≈ 100 µM) in series [2]; above 83.2 µg/mL in series [3]; 58 µg/mL (≈ 116 µM) in series [4]; 100 µg/mL (≈ 200 µM) in series [6]; 100 µg/mL (≈ 200 µM) in series [7]. For the same molecule, in series [5], the Minimum cytotoxic concentration was above 100 µg/mL.
On to `O=C(O)c1cc(Br)ccc1-n1c(-c2ccccc2)nc2c(Br)cc(Br)cc2c1=O` [DBR2, 5-Bromo-2-(6,8-dibromo-4-oxo-2-phenyl-4H-quinazolin-3-yl)-benzoic acid], for which the “IC50b (50% cytotoxic concentration, reduces viability of mock-infected MT-4 cells by 50%)” value in series [1] was determined as 64.18 µg/mL. For the same molecule, the EC50 is above 20 µg/mL in series [2]; above 64.2 µg/mL in series [3]; above 20 µg/mL in series [4]; above 20 µg/mL in series [6]; above 20 µg/mL in series [7]. In series [5], this molecule came in with a Minimum cytotoxic concentration of 100 µg/mL.
`O=C(O)c1cc(Br)cc(Br)c1-n1c(-c2ccccc2)nc2c(Br)cc(Br)cc2c1=O` [DBR3, 3,5-Dibromo-2-(6,8-dibromo-4-oxo-2-phenyl-4H-quinazolin-3-yl)-benzoic acid]: the “IC50b (50% cytotoxic concentration, reduces viability of mock-infected MT-4 cells by 50%)” value in series [1] was above 125 µg/mL. Also, the EC50 in series [2] was above 100 µg/mL; in series [3], above 125 µg/mL; in series [4], above 100 µg/mL; in series [6], above 100 µg/mL; in series [7], above 100 µg/mL. Also, the Minimum cytotoxic concentration in series [5] was above 100 µg/mL.
For the molecule `O=C(O)c1ccccc1-n1c(-c2ccccc2)nc2ccc(Br)cc2c1=O` [MBR1, 2-(6-Bromo-4-oxo-2-phenyl-4H-quinazolin-3-yl)-benzoic acid], the “IC50b (50% cytotoxic concentration, reduces viability of mock-infected MT-4 cells by 50%)” value in series [1] is above 125 µg/mL. Moreover, the EC50 is above 20 µg/mL in series [2]; above 125 µg/mL in series [3]; above 20 µg/mL in series [4]; above 20 µg/mL in series [6]; above 20 µg/mL in series [7]. In series [5], this molecule displayed a Minimum cytotoxic concentration of 100 µg/mL.
With `O=C(O)c1cc(Br)ccc1-n1c(-c2ccccc2)nc2ccc(Br)cc2c1=O` [MBR2, 5-Bromo-2-(6-bromo-4-oxo-2-phenyl-4H-quinazolin-3-yl)-benzoic acid], in series [1], the “IC50b (50% cytotoxic concentration, reduces viability of mock-infected MT-4 cells by 50%)” value is 60.40 µg/mL. For the same molecule, the EC50 was 12 µg/mL (≈ 24 µM) in series [2], above 60.4 µg/mL in series [3], 12 µg/mL (≈ 24 µM) in series [4] and 12 µg/mL (≈ 24 µM) in series [6]. Moreover, the “EC50 Herpes simplex virus-1 (KOS)” value in series [4] (HEL cultures, reduces virus-induced cytopathogenicity by 50 %) was “distinct antiviral activity”. This molecule also yielded a Minimum cytotoxic concentration in series [5] of 100 µg/mL. Further, in series [6], the “EC50 Vaccinia virus” value was “distinct antiviral activity”.
As to `NC(=O)c1ncn([C@@H]2O[C@H](CO)[C@@H](O)[C@H]2O)n1` [Ribavirin, reference compound], the EC50 in series [2], in series [4], in series [6] and in series [7] was above 250 µg/mL in each case.
